Measurements gathered from unrelated publications.
Lines come from different studies, so protocols differ.
Target: Dual specificity protein kinase CLK4 (CLK4, Homo sapiens, UniProt Q9HAZ1)

| Compound | assay | conditions | remaining binding [%] |
| --- | --- | --- | --- |
| Cc1c(NC(=O)c2cc(C(N)=O)nc3cc(F)ccc23)c(C(F)(F)F)nn1Cc1ccc(C(C)(C)C)cc1 | cell-free assay, competition with immobilised ligand | 1 µM | 100 |
| O=C(NCCCN1CCOCC1)c1ccc(Nc2nccc(-c3cc4ccccc4s3)n2)cc1 | binding, competition with immobilised ligand | 1 µM | 11 |
| C[C@@H]1CCN(c2nccc(-c3cnn4ncccc34)n2)C1 | binding | 1 µM | 12 |
| CCN1CCN(Cc2ccc(C(=O)Nc3ccc(C)c(Oc4ccc5c(c4)CC(=O)N5)c3)cc2C(F)(F)F)CC1 | binding, competition with immobilised ligand | 1 µM | 94 |
| COc1cnc(Nc2cccc(S(N)(=O)=O)c2)nc1N1CCN(c2ccccc2)CC1 | binding, competition with immobilised ligand | 1 µM | 100 |
| Nc1ncc2c(n1)-c1c([nH]c3ccc(C#CC4CC4)cc13)CCCC2 | binding, competition with immobilised ligand | 1 µM | 76 |
| Cc1cnn2ncc(-c3ccnc(N(C)C)n3)c2c1 | binding | 1 µM | 9.7 |
| O=C(NCC1CCOCC1)c1n[nH]cc1NC(=O)c1c(F)cccc1F | binding, competition with immobilised ligand | 1 µM | 32 |
| CC1=C(C#N)C(c2ccc3c(c2)c(NC(=O)c2ccccc2C)nn3C)C(C#N)=C(C)N1 | cell-free assay, competition with immobilised ligand | 1 µM | 76 |
| C[C@@H](c1ccc(-n2cnc3c(N)ncnc32)cc1)N1CCc2nn(C)c(Cc3ccccc3)c2C1=O | binding, competition with immobilised ligand | 0.1 µM | 100 |
| Cn1cc(Cl)c2c(Oc3c(F)cc(Nc4cc(Cl)nc(N)n4)cc3F)ccnc21 | cell-free assay, competition with immobilised ligand | 0.1 µM | 100 |
| N[C@H]1CCN(c2nccc(-c3cnn4ncccc34)n2)C1 | binding | 1 µM | 22 |
| O=C(c1ccc(Nc2nccc(-c3cc4ccccc4s3)n2)cc1)N1CCC(N2CCCC2)CC1 | binding, competition with immobilised ligand | 1 µM | 27 |
| FC(F)(F)Oc1cccc(-c2cnc3ccc(-c4ccncc4)nn23)c1 | cell-free assay, competition with immobilised ligand | 5 µM | 7.8 |
| CNCc1ccccc1-c1csc([C@@H](C)Nc2nc(C)nc3cc(OC)c(OC)cc23)c1 | cell-free assay, competition with immobilised ligand | 1 µM | 100 |
| CN(C)c1nccc(-c2cnn3ncccc23)n1 | binding | 1 µM | 5.9 |
| CC(C)(O)c1cncc(-c2nc3ccc(F)cc3n2C2CC2)c1 | cell-free assay, competition with immobilised ligand | 1 µM | 54 |
| Cc1cnc(Nc2ccc(C(=O)N3CCC(N4CCCC4)CC3)cc2)nc1-c1cc2ccccc2s1 | binding, competition with immobilised ligand | 1 µM | 11 |
| CC1CCCN1c1nccc(-c2cnn3ncccc23)n1 (stereo not shown) | binding | 1 µM | 55 |
| c1cncc(-c2cccc(Nc3nccc(NC4CCCCC4)n3)c2)c1 | binding, competition with immobilised ligand | 10 µM | 1 |
| Cc1nc(N2CC[C@@H](O)C2)ncc1-c1cc(C(F)(F)F)cc2[nH]ncc12 | binding, competition with immobilised ligand | 1 µM | 92 |
| c1cnn2ncc(-c3ccnc(N4CCC45COC5)n3)c2c1 | binding | 1 µM | 6.2 |
